From ChEMBL document CHEMBL3734689, “Enzyme kinetics and inhibition of histone acetyltransferase KAT8” (Eur J Med Chem, 2015)
The source made the active and inactive calls. The calls are words filed in the database; no cut-off is given here.

Tests used:
[1] = molecular target: T1, Histone acetyltransferase KAT8 (Homo sapiens) (UniProt Q9H7Z6); assay: Inhibition of recombinant N-terminal His6-tagged KAT8 (unknown origin) expressed in Escherichia Coli BL21 DE3 cells assessed as reduction of Co A level using histone H4 substrate at 400 uM after 15 mins by CPM fluorescence assay
T1 sequence (whole entry): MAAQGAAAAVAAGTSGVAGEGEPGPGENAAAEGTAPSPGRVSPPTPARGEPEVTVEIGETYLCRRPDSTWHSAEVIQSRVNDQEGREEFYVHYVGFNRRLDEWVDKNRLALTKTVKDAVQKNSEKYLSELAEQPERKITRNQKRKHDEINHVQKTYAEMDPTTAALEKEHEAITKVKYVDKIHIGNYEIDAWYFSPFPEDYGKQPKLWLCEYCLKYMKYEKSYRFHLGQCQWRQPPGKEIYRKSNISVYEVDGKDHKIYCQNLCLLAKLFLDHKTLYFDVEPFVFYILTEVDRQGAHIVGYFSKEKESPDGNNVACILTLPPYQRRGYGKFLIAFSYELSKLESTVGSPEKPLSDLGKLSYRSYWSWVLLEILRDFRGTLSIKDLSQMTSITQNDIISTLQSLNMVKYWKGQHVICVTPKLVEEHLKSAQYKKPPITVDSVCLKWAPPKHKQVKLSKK

[2] = molecular target: T1, Histone acetyltransferase KAT8 (Homo sapiens); assay: Inhibition of recombinant N-terminal His6-tagged KAT8 (unknown origin) expressed in Escherichia Coli BL21 DE3 cells assessed as reduction of Co A level using histone H4 substrate after 15 mins by CPM fluorescence assay
[3] = molecular target: Histone acetyltransferase p300 (Homo sapiens) (UniProt Q09472); assay: Inhibition of human recombinant Histone acetyltransferase p300 catalytic domain (1284-1672 residues) using [3H]Acetyl-CoA and histone H3 substrate at 50 uM after 1 hr by liquid scintillation counting
Summary of the method: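 p300 activity was measured by radiolabel transfer to the histone substrate. Compounds were tested at a single 50 µM concentration, and the value is the percent inhibition.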

[4] = molecular target: Histone acetyltransferase p300 (Homo sapiens) (UniProt Q09472); assay: Inhibition of human recombinant Histone acetyltransferase p300 catalytic domain (1284-1672 residues) using [3H]Acetyl-CoA and histone H3 substrate at 200 uM after 1 hr by liquid scintillation counting

Histone acetyltransferase p300 (Homo sapiens), sequence (Q09472 whole entry, the tested form may be a part): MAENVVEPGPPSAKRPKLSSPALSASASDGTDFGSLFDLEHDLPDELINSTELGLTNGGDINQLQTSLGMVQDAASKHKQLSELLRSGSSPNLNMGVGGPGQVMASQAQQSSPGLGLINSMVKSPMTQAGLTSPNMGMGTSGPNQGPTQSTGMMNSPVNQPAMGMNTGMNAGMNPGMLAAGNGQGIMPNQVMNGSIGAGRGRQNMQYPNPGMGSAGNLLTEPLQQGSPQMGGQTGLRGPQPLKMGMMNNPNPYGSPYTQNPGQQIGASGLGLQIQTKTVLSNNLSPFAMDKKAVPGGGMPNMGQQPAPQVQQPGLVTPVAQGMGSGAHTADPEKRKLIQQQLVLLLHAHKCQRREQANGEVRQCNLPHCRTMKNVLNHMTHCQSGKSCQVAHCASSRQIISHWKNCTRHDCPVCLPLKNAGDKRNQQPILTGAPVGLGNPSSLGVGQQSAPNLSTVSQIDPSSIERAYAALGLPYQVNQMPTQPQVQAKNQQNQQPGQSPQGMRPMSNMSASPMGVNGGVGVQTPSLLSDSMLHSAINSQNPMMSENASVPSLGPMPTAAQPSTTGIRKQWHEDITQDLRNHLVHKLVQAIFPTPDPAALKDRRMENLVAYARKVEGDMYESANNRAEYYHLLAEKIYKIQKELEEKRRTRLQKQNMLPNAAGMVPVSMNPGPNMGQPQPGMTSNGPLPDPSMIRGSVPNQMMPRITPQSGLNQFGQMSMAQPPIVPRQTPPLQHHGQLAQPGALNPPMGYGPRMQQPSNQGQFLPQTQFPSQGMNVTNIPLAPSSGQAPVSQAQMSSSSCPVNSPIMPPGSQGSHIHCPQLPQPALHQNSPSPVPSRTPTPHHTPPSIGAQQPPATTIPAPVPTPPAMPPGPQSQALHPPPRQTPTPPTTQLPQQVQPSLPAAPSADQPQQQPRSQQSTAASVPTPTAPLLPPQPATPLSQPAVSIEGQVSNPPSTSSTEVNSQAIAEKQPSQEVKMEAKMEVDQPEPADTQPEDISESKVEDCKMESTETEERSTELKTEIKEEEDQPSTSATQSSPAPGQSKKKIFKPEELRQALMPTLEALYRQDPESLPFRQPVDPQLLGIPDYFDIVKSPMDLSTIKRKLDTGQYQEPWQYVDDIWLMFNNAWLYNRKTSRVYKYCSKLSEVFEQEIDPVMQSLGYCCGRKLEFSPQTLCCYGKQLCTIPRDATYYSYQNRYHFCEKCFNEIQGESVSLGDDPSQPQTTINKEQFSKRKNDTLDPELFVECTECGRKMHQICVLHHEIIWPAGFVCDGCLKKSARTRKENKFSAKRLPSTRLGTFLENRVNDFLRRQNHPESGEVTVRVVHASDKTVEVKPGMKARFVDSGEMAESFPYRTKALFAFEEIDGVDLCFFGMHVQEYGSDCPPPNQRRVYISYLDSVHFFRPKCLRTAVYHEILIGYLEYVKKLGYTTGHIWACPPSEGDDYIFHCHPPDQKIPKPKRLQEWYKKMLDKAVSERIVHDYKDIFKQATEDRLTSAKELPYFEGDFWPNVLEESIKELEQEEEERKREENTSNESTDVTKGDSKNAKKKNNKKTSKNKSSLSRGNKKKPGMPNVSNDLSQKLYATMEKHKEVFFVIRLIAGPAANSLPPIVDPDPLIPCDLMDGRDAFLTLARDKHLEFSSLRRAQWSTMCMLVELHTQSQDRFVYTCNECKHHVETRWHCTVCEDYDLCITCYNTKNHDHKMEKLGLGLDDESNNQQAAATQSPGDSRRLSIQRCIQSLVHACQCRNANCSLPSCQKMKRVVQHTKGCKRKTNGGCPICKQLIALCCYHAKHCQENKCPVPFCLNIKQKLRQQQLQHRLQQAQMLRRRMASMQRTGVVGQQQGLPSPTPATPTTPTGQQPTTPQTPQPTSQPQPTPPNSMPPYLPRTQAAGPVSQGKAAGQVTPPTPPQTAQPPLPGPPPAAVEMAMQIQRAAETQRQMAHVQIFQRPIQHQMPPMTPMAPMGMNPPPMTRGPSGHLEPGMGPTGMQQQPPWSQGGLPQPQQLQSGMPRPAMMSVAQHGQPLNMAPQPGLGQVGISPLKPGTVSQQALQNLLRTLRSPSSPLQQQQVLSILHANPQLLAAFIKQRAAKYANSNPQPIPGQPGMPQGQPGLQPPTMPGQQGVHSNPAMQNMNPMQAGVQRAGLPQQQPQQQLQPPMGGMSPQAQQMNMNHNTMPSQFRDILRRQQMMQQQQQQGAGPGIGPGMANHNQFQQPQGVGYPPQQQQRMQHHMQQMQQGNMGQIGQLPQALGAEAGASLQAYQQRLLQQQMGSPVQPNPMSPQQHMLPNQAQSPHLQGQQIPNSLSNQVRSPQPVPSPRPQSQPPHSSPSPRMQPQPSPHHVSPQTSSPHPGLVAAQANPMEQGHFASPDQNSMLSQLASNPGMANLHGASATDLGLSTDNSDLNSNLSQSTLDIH

Row | inhibition [1] | logIC50 [2] | inhibition [3] | inhibition [4] | SMILES
1 | inactive | > 2.8 | inactive | inactive | CCCCCc1cccc(O)c1C(=O)O
2 | > 50% | 2.72 | inactive | inactive | O=C(O)c1c(O)cccc1CCCCCCCCCCCO
3 | – | – | 97% | – | CCCCCCCCCCCCCCCc1cccc(O)c1C(=O)O
4 | inactive | > 2.8 | inactive | inactive | CCCCCc1ccc(O)c(C(=O)O)c1
5 | > 50% | 2.09 | 88% | – | CCCCCCCCCCc1cccc(O)c1C(=O)O
6 | inactive | > 2.8 | inactive | inactive | O=C(O)c1c(O)cccc1CCCCCO
7 | > 50% | 2.42 | 85% | – | CCCCCCCCCCCCCCCc1ccc(O)c(C(=O)O)c1
8 | inactive | > 2.8 | inactive | inactive | CCCCCCCSCC(=O)c1ccccc1O
9 | > 50% | 2.28 | 95% | – | CCCCCCCCCCc1ccc(O)c(C(=O)O)c1
10 | inactive | > 2.8 | – | – | CC1=NN(c2ccc(C(=O)O)cc2)C(=O)/C1=C/c1ccc(-c2cc(C)c(C)cc2[N+](=O)[O-])o1
